# FLuc act counter = affects firefly luciferase, flagging false hits in luciferase stimulation screens; P08659; ATPlite luciferase biochemical, luminescence, 10 min; 0 = ATP-free wells, 1 = DMSO control; activation factor at 10 µM; 200,000 tested, under 10 active;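 active = luciferase activation factor, scaled between plate controls, of at least 2 with compound at 10 µM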
# Target sequence (P08659 whole entry, looked up): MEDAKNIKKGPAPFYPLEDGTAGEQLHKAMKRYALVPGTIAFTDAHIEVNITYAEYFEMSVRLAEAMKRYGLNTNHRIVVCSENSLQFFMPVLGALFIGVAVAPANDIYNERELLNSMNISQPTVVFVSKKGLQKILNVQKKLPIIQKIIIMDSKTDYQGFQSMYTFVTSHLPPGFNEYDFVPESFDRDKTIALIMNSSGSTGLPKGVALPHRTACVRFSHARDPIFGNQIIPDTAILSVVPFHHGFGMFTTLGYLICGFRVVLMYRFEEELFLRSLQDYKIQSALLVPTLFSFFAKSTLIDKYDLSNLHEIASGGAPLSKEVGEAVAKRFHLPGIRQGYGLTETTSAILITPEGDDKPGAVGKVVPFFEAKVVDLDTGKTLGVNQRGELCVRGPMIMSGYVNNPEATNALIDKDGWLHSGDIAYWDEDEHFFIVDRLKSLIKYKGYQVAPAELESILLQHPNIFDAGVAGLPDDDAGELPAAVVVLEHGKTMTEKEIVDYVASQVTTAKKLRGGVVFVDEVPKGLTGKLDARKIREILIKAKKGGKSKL
#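 Material: Luciferase/luciferin reagent mix; Doses: test compounds dosed from 2 mM stocks in 100% DMSO; Schedule: 10 min incubation after luciferase reagent addition, room temperature; Measured by: luminescence from luciferase reaction; Read-out: luminescence gain marking luciferase activators.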
# FLuc inhib CS = Photinus pyralis luciferase inhibition counter-screen. P08659. ATPLite firefly luciferase biochemical luminescence, 10 min. inhibition, % at 10 µM. hit rate 1.5% among 200,000. AID 1006;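 active = inhibition above about 50% when tested at 10 µM, limit read from the data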
# PPC-1+TRAIL kill = PPC-1 cancer cell killing with TRAIL present; PPC-1 cells + TRAIL, ATPLite viability luminescence; cell killing (% activity), % at 4 µM or 5 µM; hit rate 0.41% among 220,000; AID 1443;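 active = cell killing above 50% in the first pass at 4 µM, then a duplicate retest at 5 µM averaging 50% or more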;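 note: plate controls were cells with TRAIL plus DMSO for no effect and medium-only wells lacking cells for full effect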
# TRAIL sens C8 = sensitizes caspase-8 expressing cells to TRAIL; hit rate 1% among 360,000; NB7+C8 cells + TRAIL, ATPlite viability luminescence; inhibition (viability loss, TRAIL sensitization), % at 10 µM;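 active = compounds causing at least 50% loss of cell viability in the single-dose screen, relative to plate controls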
# * hit, by the source's call; . = not tested or not shown; ! = not confirmed by another sample. The list is not random: actives were taken first. Their share in the collection is about 1.6%.
SMILES,FLuc act counter,FLuc inhib CS,PPC-1+TRAIL kill,TRAIL sens C8
Cc1noc(N)c1C(=O)Nc1ccc(C(C)(C)C)cc1,0.3,67*,30,56*
COc1cccc(/C=N/NC(=S)Nc2cccc(C(=O)O)c2)c1,0.5,53*,19,24
COc1ccc(-c2nc(CCl)cs2)cc1OC,1,2,-2,-16
Cc1ccn2c(c1)nc(=S)n2C(=O)c1ccco1,0.1,94*,71*,.
COC(=O)c1sc2nc(-c3ccco3)ccc2c1N,0.2,84*,14,57*
C=CCNc1nc(-c2cc3ccccc3o2)cs1,0.2,76*,17,50
Cc1ccc(/C=C/C(=O)c2nc3ccccc3[nH]2)cc1,0.1,94*,15,46
O=C(COC(=O)c1cccs1)c1ccccc1,0.3,66*,-6,-3
CCOC(=O)c1c(C)c(C(=O)Nc2ccc3c(c2)OCO3)c(C)n1C,1,3,10,4
CCC(C)Sc1cc(-c2nc3ccc(C)cn3c2NCc2ccccc2)ccc1OC (configuration not stated),.,.,.,84*!
CN(C)c1ccc(/C=N/N2C(=O)c3ccccc3C2=O)cc1,.,.,7,10
Cc1cccc(Nc2nc(N)nc(CSc3nccc(C)n3)n2)c1,1.1,-9,-5,-8
COc1ccc(NC(=O)Nc2nc(C(N)C3CCCCC3)cs2)cc1 (configuration not stated),.,.,.,14
Cc1cc(=O)c(C(=O)O)cn1Nc1ccc(F)cc1,1,-4,16,2
COc1ccc2cc(C3(C)NC(=O)N(CC(=O)Nc4c(C)n(C)n(-c5ccccc5)c4=O)C3=O)ccc2c1 (configuration not stated),1,0,12,16
Nc1cccc2c1C(=O)N(C(=O)/C=C/c1ccc(F)cc1)C2=O,0.5,52*,10,12
O=C(COC(=O)c1cccnc1Cl)c1ccc(OC(F)F)cc1,0.5,54*,10,4
Cc1cccc(C(=O)NNC(=O)CSc2nnc(C3CC3)n2C)c1,.,.,.,-11
C=CC(=O)NC(C)(C)CCN1CCOCC1,1,-4,7,-13
COC(=O)c1ccccc1NC(=O)c1cc(C2CC2)on1,1,0,13,13
CCN1/C(=C/c2ccc3cc(C)ccc3[n+]2CC)Sc2cc(C)c(C)cc21,1.1,-6,47,24
O=C1[C@H]2[C@@H](/C=C/c3ccccc3)N3C(=O)CN(CC4CC4)C(=O)[C@@]3(Cc3ccccc3)[C@H]2C(=O)N1c1ccccc1,.,.,.,55*
CCSc1ncnc2c1oc1ccccc12,1,-1,-12,-14
O=C(Nc1ccc(Cl)cc1Cl)c1n[nH]c(Cn2cncn2)n1,0.4,64*,27,14
CN1C(=S)NC(C)(C)CC1(C)c1ccc(O)cc1O (configuration not stated),1,-5,10,4
SMILES,FLuc act counter,FLuc inhib CS,PPC-1+TRAIL kill,TRAIL sens C8
Cc1occc1C(=O)Nc1ccc([N+](=O)[O-])cc1Br,.,.,.,-5
CN(C)CCNC=C(C(=O)Nc1ccc(Cl)cc1Cl)C(=O)Nc1ccc(Cl)cc1Cl,1,1,9,23
Cc1cc(C(=O)COc2ccccc2C(N)=O)c(C)n1CC1CCCO1 (configuration not stated),0.9,12,7,26
Cc1ccc(-c2cc(C(=O)N/N=C/c3c(C)nn(-c4ccccc4)c3C)n[nH]2)s1,1,2,11,-23
Cc1nnc(NC(=O)c2ccc3c(c2)C(=O)N(CC2CCCO2)C3=O)s1 (configuration not stated),0.3,67*,-6,12
Cc1cccc(C(=O)N/N=C/c2ccc3c(c2)OCO3)n1,0.9,8,-4,15
O=C(Nc1cccc(C(=O)NC2CC2)c1)c1ccccc1,.,.,.,-9
c1ccc2sc(Sc3ncnc4sccc34)nc2c1,0.4,64*,13,-13
COc1cccc(/C=N/NC(=O)c2cc(-c3cccn3C)n[nH]2)c1O,0.6,38,30,55*
COc1ccc2nc(-c3ccc(F)cc3)sc2c1,.,.,.,65*
N#Cc1c(NC(=O)c2cccnc2)sc2c1CCC2,0.5,54*,12,27
CCOC(=O)C(C)(C)Sc1ncnc2nc[nH]c12,1.1,-8,-10,16
C/C(=N\NC(=O)c1cc2ccccc2cc1O)c1cc2ccccc2o1,.,.,5,11
COc1ccc(OC)c(N/C=C/C(=O)c2ccccc2)c1,.,.,.,91*
Nc1ccc2oc(C3CCCCC3)nc2c1,0.9,12,17,-9
CCCCN(C(=O)NC(=O)Nc1nc2ccc(OC)cc2s1)S(C)(=O)=O,0.5,50*,50,17
Cc1ccc(N/C(N)=N/c2nc3c(c(=O)[nH]2)CCCC3)c(C)c1,1.1,-6,31,18
CC(C)C(=O)Nc1ccc(-c2nc3ccccc3c(=O)o2)cc1,0.1,90*,31,48
Fc1ccccc1-c1cc2ccccc2cn1,.,.,.,5
CCOc1ccc(NC(=S)NC(=O)c2c(Br)cnn2C)c([N+](=O)[O-])c1,0.4,64*,32,22
Cc1ccc2c(c1)N=C(c1ccccc1)CC(C(Cl)Cl)=N2,.,.,39,58*
COCCn1c(C)cc(C(=O)COC(=O)Cc2n[nH]c(=O)c3ccccc23)c1C,.,.,.,4
CCN1CCN(Cc2ccc(NC(=O)c3ccc(C)c(NC(=O)c4ccno4)c3)cc2C(F)(F)F)CC1,.,.,15,23
CCN(CC)c1ccc(C2NC(=O)c3ccccc3N2)cc1 (configuration not stated),.,.,.,92*
COC(=O)c1ccccc1NC(=O)c1nc(S(=O)(=O)Cc2ccccc2)ncc1Cl,.,.,.,95*
SMILES,FLuc act counter,FLuc inhib CS,PPC-1+TRAIL kill,TRAIL sens C8
Cc1cc(C)n2nc(C(=O)Nc3ccc(S(=O)(=O)N4CCCC4)cc3)nc2n1,.,.,12,-7
CSCCC(NC(=O)OC(C)(C)C)C(=O)Oc1ccc2c(=O)c(-c3ccc4c(c3)OCCO4)coc2c1 (configuration not stated),0.7,26,32,56*
Cc1cc(OCc2nc(N)nc(N)c2-c2ccc(Cl)c(Cl)c2)ccc1[N+](=O)[O-],.,.,.,83*
Cc1nc(/C(N)=N/OC(=O)c2ccccc2Cl)c(C(F)(F)F)o1,.,.,12,-19
Cc1ccc(C(=O)NN=Cc2ccc3c(c2)OCO3)cc1,.,.,.,33
CCOc1ncccc1C(=O)OCC(=O)c1cc(C)n(Cc2ccco2)c1C,0.3,67*,32,29
Cc1ccccc1-c1nnn(Cc2ccc(F)cc2Cl)n1,.,.,.,5
COc1cc(S(=O)(=O)N2CCN(c3ccccc3)CC2)ccc1Cl,1,-2,23,5
Cc1ccc(C(=O)Nc2ccc(-c3csc(C)n3)cc2)cc1,0.8,24,11,11
Nc1c(N(Cc2ccccc2)C(=O)CCc2ccccc2)c(=O)[nH]c(=O)n1Cc1ccccc1,.,.,.,-1
O=S(=O)(c1ccc2c(c1)CCCN2)N1CCCC2CCCCC21 (configuration not stated),.,.,22,2
O=C(/C=C/Nc1ccc(Br)cc1F)c1ccccc1,0,96*,80*,94*
CCc1ccc(C(=O)COC(=O)c2cccnc2Cl)cc1,0.1,91*,8,-4
Cc1ccc(-c2cn3nc(C)c(C)nc3n2)cc1,0.2,75*,28,32
COc1cc(/C=N/NC(=O)Cc2csc(N3CCOCC3)n2)cc(OC)c1O,0.4,60*,14,19
COc1ccc2c(OC)cc(=O)n(C)c2c1,1,-4,3,9
O=C(COc1cc(F)ccc1[N+](=O)[O-])Nc1cc(S(=O)(=O)N2CCCC2)ccc1Cl,.,.,.,52*

# Screening data deposited in PubChem BioAssay by Sanford-Burnham Center for Chemical Genomics.
